Assay [1] has as its system Aspergillus fumigatus. Nature of the assay: Antifungal activity against Aspergillus fumigatus assessed as inhibition zone diameter […] by agar dilution method. It is filed as functional. An outline of the steps: (§1)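 Compounds in DMSO placed in punched wells on Sabouraud agar (peptone, glucose, agar, pH 5.7) lawned with saline spore suspension. Plates pre-dried 1 h at 37 °C. Controls in triplicate, incubation at 37 °C for 3-4 days, then inhibition zone diameter read in mm. Amphotericin B reference.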
(In agar dilution the substance is mixed into plates at graded concentrations.)

Assay [2] concerns Aspergillus flavus. Nature of the assay: Antifungal activity against Aspergillus flavus assessed as inhibition zone diameter […] by agar dilution method. It is filed as functional. An outline of the steps: as §1
Assay [3] concerns Klebsiella pneumoniae. Nature of the assay: Antibacterial activity against Klebsiella pneumoniae assessed as inhibition zone diameter after 24 hrs […]. It is filed as functional. An outline of the steps: (§2)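 Disc diffusion on nutrient agar. Inoculum 1-2 × 10^7 c.f.u/ml (0.5 McFarland) spread over the plate surface. Sterile 6.25 mm filter-paper discs soaked in a known concentration of compound. Solvent and growth controls included. Plates incubated inverted 24 h at 37 °C, then inhibition zone diameter measured in mm. Ciprofloxacin reference.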
(In broth dilution the organism is exposed to a series of concentrations in liquid medium.)

Assay [4] deals with Aspergillus fumigatus. Nature of the assay: Antifungal activity against Aspergillus fumigatus after 48 hrs […]. It is filed as functional.
In assay [5] the test system is Streptococcus pyogenes. Nature of the assay: Antibacterial activity against Streptococcus pyogenes after 24 hrs by broth dilution technique. It is filed as functional. An outline of the steps:
(§3)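 MIC by broth dilution in nutrient broth with logarithmic serial twofold dilutions of compound. Inoculum approx. 5×10^5 c.f.u actively dividing bacteria. Incubated 24 h at 37 °C, growth monitored visually and spectrophotometrically. MIC taken as the lowest concentration (highest dilution) arresting growth. Ciprofloxacin reference.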

The subject of assay [6] is Candida albicans. Nature of the assay: Antifungal activity against Candida albicans assessed as inhibition zone diameter […] by agar dilution method. In kind it is functional. The method, boiled down:
as §1

The test system of assay [7] is Pseudomonas aeruginosa. Nature of the assay: Antibacterial activity against Pseudomonas aeruginosa ATCC 27853 assessed as inhibition zone diameter after 24 hrs […]. In kind it is functional. The method, boiled down: as §2
The test system of assay [8] is Talaromyces marneffei. Nature of the assay: Antifungal activity against Penicillium marneffei assessed as inhibition zone diameter […] by agar dilution method. It is filed as functional. The method, boiled down:
as §1

The subject of assay [9] is Streptococcus pyogenes. Nature of the assay: Antibacterial activity against Streptococcus pyogenes assessed as inhibition zone diameter after 24 hrs by disc diffusion method. A general note: Agar diffusion results depend on both activity and mobility in agar.
In assay [10] the test system is Trichophyton mentagrophytes. Nature of the assay: Antifungal activity against Trichophyton mentagrophytes after 48 hrs […]. In kind it is functional.
Assay [11] relates to Pseudomonas aeruginosa. Nature of the assay: Antibacterial activity against Pseudomonas aeruginosa ATCC 27853 after 24 hrs by broth dilution technique. It is filed as functional. Particulars: ATCC 27853, 24 h. An outline of the steps: as §3
For assay [12], the system named is Trichophyton mentagrophytes. Nature of the assay: Antifungal activity against Trichophyton mentagrophytes assessed as inhibition zone diameter […] by agar dilution method. In kind it is functional. An outline of the steps: as §1
In assay [13] the test system is Talaromyces marneffei. Nature of the assay: Antifungal activity against Penicillium marneffei after 48 hrs […]. In kind it is functional.
In a further assay the test system is Escherichia coli. Nature of the assay: Antibacterial activity against Escherichia coli ATCC 25922 after 24 hrs by broth dilution technique. In kind it is functional. Particulars: ATCC 25922, 24 h. An outline of the steps: as §3
Assay [14] has as its system Candida albicans. Nature of the assay: Antifungal activity against Candida albicans after 48 hrs […]. It is filed as functional.
Assay [15] has as its system Staphylococcus aureus. Nature of the assay: Antibacterial activity against Staphylococcus aureus ATCC 25923 after 24 hrs by broth dilution technique. It is filed as functional. Particulars: ATCC 25923, 24 h. An outline of the steps: as §3
Assay [16] deals with Aspergillus flavus. Nature of the assay: Antifungal activity against Aspergillus flavus after 48 hrs […]. It is filed as functional.
In assay [17] the test system is Staphylococcus aureus. Nature of the assay: Antibacterial activity against Staphylococcus aureus ATCC 25923 assessed as inhibition zone diameter after 24 hrs […]. In kind it is functional. An outline of the steps:
as §2

In assay [18] the test system is Klebsiella pneumoniae. Nature of the assay: Antibacterial activity against Klebsiella pneumoniae after 24 hrs by broth dilution technique. It is filed as functional. An outline of the steps:
as §3

≈ marks a conversion by molar mass, not a printed value.

As to `Nn1c(SCC(=O)Nc2c(Cl)cccc2Cl)nnc1-c1cc(F)c(Cl)cc1Cl`, the “inhibition zone (IZ)” value in the assay on Aspergillus fumigatus [1] was determined as 15 mm; in the assay with Aspergillus flavus [2], 17 mm; in the assay on Klebsiella pneumoniae [3], 21 mm; in the assay with Candida albicans [6], 12 mm; in the assay on Pseudomonas aeruginosa [7], 23 mm; with Talaromyces marneffei [8] it was 13 mm. The “inhibition zone (IZ)” value with Streptococcus pyogenes [9] was found to be 19 mm; in [12], 10 mm; in the assay on Staphylococcus aureus [17], 18 mm. The minimal inhibitory concentration (MIC) (commonly the lowest concentration found to suppress growth) in the assay with Aspergillus fumigatus [4] was 12.5 µg/mL (≈ 26 µM); in the assay with Streptococcus pyogenes [5], 6.25 µg/mL (≈ 13 µM); in [10], 25 µg/mL (≈ 52 µM); against Pseudomonas aeruginosa [11] it was 12.5 µg/mL (≈ 26 µM); in the assay with Talaromyces marneffei [13] it was 12.5 µg/mL (≈ 26 µM); against Escherichia coli, 12.5 µg/mL (≈ 26 µM). The MIC in the assay with Candida albicans [14] came to 12.5 µg/mL (≈ 26 µM); in the assay on Staphylococcus aureus [15] it was 6.25 µg/mL (≈ 13 µM); in the assay on Aspergillus flavus [16] it was 6.25 µg/mL (≈ 13 µM); with Klebsiella pneumoniae [18], 6.25 µg/mL (≈ 13 µM).

On to `Nn1c(SCC(=O)Nc2ccc(F)cc2)nnc1-c1cc(F)c(Cl)cc1Cl`, for which the “inhibition zone (IZ)” value in the assay with Aspergillus fumigatus [1] stood at 19 mm; in the assay on Aspergillus flavus [2], 21 mm; with Klebsiella pneumoniae [3], 21 mm; with Candida albicans [6], 19 mm; in the assay on Pseudomonas aeruginosa [7], 30 mm; in the assay on Talaromyces marneffei [8] it was 24 mm. In addition, the results for the “inhibition zone (IZ)” value (in the assay on Streptococcus pyogenes [9]; in assay [12]; in the assay with Staphylococcus aureus [17]) were 22 mm, 17 mm and 23 mm, respectively. Besides, the MIC (with Aspergillus fumigatus [4]; against Streptococcus pyogenes [5]; in assay [10]; with Pseudomonas aeruginosa [11]; with Talaromyces marneffei [13]; in the assay with Escherichia coli) was 6.25 µg/mL (≈ 14.5 µM) each time. The MIC against Candida albicans [14], with Staphylococcus aureus [15], in the assay on Aspergillus flavus [16] and with Klebsiella pneumoniae [18] was 6.25 µg/mL (≈ 14.5 µM) in each case.

`Cc1ccc(NC(=O)CSc2nnc(-c3cc(F)c(Cl)cc3Cl)n2N)c(C)c1`: the “inhibition zone (IZ)” value is reported as 8 mm in the assay with Aspergillus fumigatus [1]; 10 mm in the assay with Aspergillus flavus [2]; 10 mm in the assay on Klebsiella pneumoniae [3]; 14 mm in the assay on Candida albicans [6]; 30 mm with Pseudomonas aeruginosa [7]; 9 mm with Talaromyces marneffei [8]. For the same molecule, the “inhibition zone (IZ)” value came out at 18 mm in the assay with Streptococcus pyogenes [9], 12 mm in assay [12] and 17 mm in the assay with Staphylococcus aureus [17]. Besides, the MIC in the assay on Aspergillus fumigatus [4] is 25 µg/mL (≈ 56.8 µM); against Streptococcus pyogenes [5], 6.25 µg/mL (≈ 14.2 µM); in [10], 6.25 µg/mL (≈ 14.2 µM); against Pseudomonas aeruginosa [11], 6.25 µg/mL (≈ 14.2 µM); against Talaromyces marneffei [13], 25 µg/mL (≈ 56.8 µM); against Escherichia coli, 6.25 µg/mL (≈ 14.2 µM). The MIC in the assay with Candida albicans [14] stood at 12.5 µg/mL (≈ 28.4 µM); against Staphylococcus aureus [15] it was 6.25 µg/mL (≈ 14.2 µM); against Aspergillus flavus [16], 25 µg/mL (≈ 56.8 µM); in the assay with Klebsiella pneumoniae [18] it was 25 µg/mL (≈ 56.8 µM).

Regarding `Cc1cccc(NC(=O)CSc2nnc(-c3cc(F)c(Cl)cc3Cl)n2N)c1C`, the “inhibition zone (IZ)” value with Aspergillus fumigatus [1] came out at 20 mm; in the assay with Aspergillus flavus [2] it was 15 mm; with Klebsiella pneumoniae [3], 17 mm; with Candida albicans [6], 18 mm; with Pseudomonas aeruginosa [7], 20 mm; in the assay with Talaromyces marneffei [8], 15 mm. The “inhibition zone (IZ)” value with Streptococcus pyogenes [9] worked out at 24 mm; in [12], 16 mm; with Staphylococcus aureus [17], 20 mm. In addition, the MIC was 6.25 µg/mL (≈ 14.2 µM) in the assay on Aspergillus fumigatus [4]; 6.25 µg/mL (≈ 14.2 µM) in the assay with Streptococcus pyogenes [5]; 6.25 µg/mL (≈ 14.2 µM) in [10]; 12.5 µg/mL (≈ 28.4 µM) in the assay with Pseudomonas aeruginosa [11]; 12.5 µg/mL (≈ 28.4 µM) against Talaromyces marneffei [13]; 12.5 µg/mL (≈ 28.4 µM) in the assay on Escherichia coli. The MIC with Candida albicans [14] is 6.25 µg/mL (≈ 14.2 µM); against Staphylococcus aureus [15] it was 6.25 µg/mL (≈ 14.2 µM); in the assay on Aspergillus flavus [16] it was 12.5 µg/mL (≈ 28.4 µM); in the assay with Klebsiella pneumoniae [18] it was 12.5 µg/mL (≈ 28.4 µM).

Values taken from ChEMBL document CHEMBL1149770, “Synthesis and antimicrobial studies of novel dichlorofluorophenyl containing aminotriazolothiadiazines” (2008).
